# Shown are actives, neighbours in structure and some others; about 2.3% of the full set was active somewhere.
# NR2F2 inh – NR2F2 transcriptional activity inhibitors, primary screen, cell-based, luciferase reporter, HEK293T, luminescence; COUP transcription factor 2 (Homo sapiens), P24468; HEK293T NGFI-A luciferase reporter; inhibition, % at 8.6 µM; 370,000 compounds, 0.7% hits;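 active means inhibition above a per-plate cutoff, mean inhibition of test wells between control levels plus 3 SD, cut at about 38% in these data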;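 further: cells cotransfected with COUP-TFII expression vector driving the NGFI-A reporter; 0% = median of COUP-TF2 test wells and 100% = reporter-only cells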
# NR2E3 ag-1 – inhibitors of NR2E3-RetCOR corepressor binding, primary screen, NR2E3 agonist project, biochemical, TR-FRET, GST-NR2E3, biotin-RetCOR; 320,000 compounds, 0.12% hits; Photoreceptor-specific nuclear receptor (Homo sapiens), Q9Y5X4; inhibition of corepressor binding, % at 4.78 µM; AID 2300, 2010; 1536-well;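 active means percent inhibition above the cutoff of mean plus 3 SD of all tested compounds, set per screening campaign, cut at about 20% in these data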;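 further: 0% = DMSO wells and 100% = biotin wells as full block of FRET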
#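 Test system – NR2E3–RetCOR corepressor complex · Quantity – NR2E3 fusion 1.35 nM · Buffer or medium – Tris pH 7.5 · Incubation – Compound–protein incubation for 5 h at 4 °C · Technique – TR-FRET, Eu(K)-anti-GST donor, streptavidin-D2 acceptor, ex 340, em 617/671 nm · Evaluation – percent inhibition of 671/617 nm emission ratio versus biotin and DMSO controls · Plate – 1536-well format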
# CHT PAM – CHT positive allosteric modulators, primary screen, cell-based, membrane potential dye, choline EC20 | AID 488977, 2010 | 310,000 compounds, 0.49% hits | B-score at 10 µM | CHT-expressing cells; stronger effect = higher value; LV-AA mutant CHT in HEK293 cells;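 active means initial fluorescence not abnormally high and integrated response B-score, plate-corrected, over 3 SD above library mean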
# Target sequence (Q9GZV3 whole entry, looked up): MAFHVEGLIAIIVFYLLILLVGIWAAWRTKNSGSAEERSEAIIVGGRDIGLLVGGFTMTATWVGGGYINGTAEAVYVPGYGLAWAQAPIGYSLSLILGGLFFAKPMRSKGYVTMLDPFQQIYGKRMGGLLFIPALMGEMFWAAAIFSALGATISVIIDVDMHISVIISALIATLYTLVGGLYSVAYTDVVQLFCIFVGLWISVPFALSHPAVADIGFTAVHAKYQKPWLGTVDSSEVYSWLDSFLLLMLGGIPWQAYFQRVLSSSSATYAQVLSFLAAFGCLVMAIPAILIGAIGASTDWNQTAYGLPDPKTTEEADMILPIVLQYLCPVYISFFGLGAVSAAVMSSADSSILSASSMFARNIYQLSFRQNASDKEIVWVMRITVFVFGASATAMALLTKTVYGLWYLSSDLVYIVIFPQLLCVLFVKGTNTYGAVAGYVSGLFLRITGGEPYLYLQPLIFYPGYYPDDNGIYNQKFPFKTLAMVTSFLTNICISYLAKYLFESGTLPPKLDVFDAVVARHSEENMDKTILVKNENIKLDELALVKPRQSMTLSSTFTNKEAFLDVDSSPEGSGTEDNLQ
# GalR3 antagonist – GalR3 antagonists in HEK293 cells, primary screen, cell-based, fluorescence readout. HEK293 GalR3-CNG cAMP membrane potential fluorescence; galR3 body fused to GalR1 C-terminus. inhibition, % at 3 µM. 360,000 compounds, 0.44% hits;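 active means inhibition above the screen-wide average plus 3 SD, cut at about 13% in these data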;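 further: forskolin and galanin both at EC90 stimulate the cells; cAMP rise reported by CNG channel membrane potential dye signal; 0% = forskolin plus galanin with DMSO and 100% = forskolin alone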
# NR2E3 ag-2 – NR2E3 agonists in two-hybrid cells, primary screen, cell-based, luminescence, CHO-S, Gal4-NCOR/VP16-NR2E3; luciferase; AID 602229, 2012; 360,000 compounds, 0.35% hits; inhibition of corepressor binding, % at 3.98 µM;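 active means inhibition above the mean of all tested compounds plus 3 SD, cut at about 70% in these data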;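 further: 0% = DMSO with NR2E3 transfected cells and 100% = cells lacking NR2E3 construct; higher means lower luciferase signal from less NR2E3 corepressor binding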
# CHT block – inhibitors of human choline transporter CHT; CHT-expressing cells, membrane potential dye, choline response; stronger effect = lower value; B-score at 10 µM; 310,000 compounds, 0.86% hits; AID 488975, 2010;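 active means B-score over 3 SD under the library average, and starting fluorescence ratio not unusually high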;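 further: choline stimulus applied at its EC90 after an EC20 pre-addition; B-score computed on integrated fluorescence ratio after choline addition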
# Gal4-VP16 ctr – Gal4-VP16 luciferase reporter inhibitors, counter-screen for COUP-TFII antagonist project, cell-based, luminescence, HEK293. shares compounds with NR2F2 inh. inhibition, % at 8.5 µM. 2,500 compounds, 25% hits. AID 687007, 2013; in the data active means inhibition above about 13%
# NR2F2 inh conf – NR2F2 transcriptional activity inhibitors, confirmation, cell-based, luciferase reporter, HEK293, triplicate; 2,500 compounds, 45% hits; HEK293 NGFI-A luciferase reporter, luminescence; shares compounds with NR2F2 inh; inhibition, % at 8.5 µM;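 active means mean inhibition over three repeats above a set limit taken from the earlier primary screen, cut at about 38% in these data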;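 further: 100% = cells given the luciferase reporter alone without the COUP-TF2 vector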
# * = called active by the depositor; i = inactive; nt = not tested or not shown; ! = not confirmed by another sample.
SMILES,NR2F2 inh,NR2E3 ag-1,CHT PAM,GalR3 antagonist,NR2E3 ag-2,CHT block,Gal4-VP16 ctr,NR2F2 inh conf
CCCc1ccc(C(=O)O/N=C(\N)c2ccccn2)cc1,68*,-3,i,-11,34,i,-31,53*
CC(C)=CCC/C(C)=C/CN1CC(=O)N2[C@H](C[C@@]3(n4ccc5ccccc54)c4ccccc4N(S(=O)(=O)c4ccccc4)[C@@H]23)C1=O,-3,nt,nt,nt,nt,nt,nt,nt
Cc1ccc2c(CSc3nnc4ccccn34)cc(=O)oc2c1C,4,0,i,-2,-30,i,nt,nt
Cc1cc(C)n2c(NC3CCCCC3)c(-c3ccccn3)nc2n1,-9,nt,nt,-9,-11,nt,nt,nt
Cc1ccc(NC(=O)C2CCCN(C(=O)c3ccc(Cl)cc3)C2)cc1S(=O)(=O)N1CCOCC1 (stereo not given),38*,3,i,2,4,i,-7,3
CC(=O)c1cc(-c2ccccc2-c2ccccc2)c(=O)n2c1CCC2,28,nt,nt,nt,nt,nt,nt,nt
COc1ccc(COC(=O)C2=C(C)NC(=O)NC2c2ccc(F)cc2)cc1 (stereo not given),39*,1,i,-4,-26,i,-5,7
CCOC(=O)c1c(NC(=O)CN2CCN(C)CC2)sc(C(=O)Nc2ccccc2)c1C,-9,-3,i,-8,-54,i,nt,nt
Cc1cccn2cc(-c3ccc(NC(=O)Cc4ccccc4)cc3)nc12,54*,7,i,nt,-27,i,0,-16
COc1cccc(OCc2cc(C(=O)N(Cc3nccn3C)C(C)C)no2)c1,-2,-3,i,-6,-2,i,nt,nt
COc1ccc(C(=O)N/N=C/c2sc(N3CCOCC3)nc2-c2ccccc2)cc1OC,-1,-4,i,-1,-11,i,nt,nt
O=C(COC(=O)c1ccc[nH]c1=O)Nc1ccc(N2CCCCC2)cc1,86*,nt,nt,-2,34,nt,77*,71*
Cc1cc(Cl)ccc1OCCCC(=O)NO,52*,3,i,4,-16,i,-6,47*
O=C(N/N=C/c1ccc(O)cc1O)c1ccncc1,-3,-2,i,-3,-29,i,nt,nt
NC(=O)c1ccsc1NC(=O)c1ccc(S(=O)(=O)N2CCCc3ccccc32)cc1,38*,0,i,3,-11,i,-8,13
CC1CCCCN1c1ncnc2ccccc12 (stereo not given),32,2,i,-11,33,i,nt,nt
CCN1CCN(C(=O)c2cc(COc3ccc4ncccc4c3)on2)CC1,38*,1,i,-5,36,i,-2,19
CC(=O)c1ccc(N2CCN(C(=O)/C=C/c3ccc(S(=O)(=O)NCc4ccco4)cc3)CC2)cc1,54*,1,i,-2,14,i,-1,28
Cc1ccc(NS(=O)(=O)c2cccc(C(=O)NC3CCN(Cc4ccccc4)CC3)c2)c(C)c1,56*,nt,nt,-9,10,nt,4,28
Cc1nc(N2CCN(c3ccccn3)CC2)c2c(C)c(C(=O)Nc3c(F)cc(F)cc3Br)sc2n1,42*,-2,i,-7,-23,i,0,25
O=C(NCc1ccccc1)C1(C(=O)C2CC2)CC(c2ccccn2)=NO1 (stereo not given),3,nt,nt,nt,nt,nt,nt,nt
COC(=O)[C@]12C[C@H](CC(=O)N3CCN(C(=O)c4ccco4)CC3)C(=O)N(CCc3ccc(OC)c(OC)c3)C1=C[C@H](C(C)C)O[C@@H]2C1CC1,5,nt,nt,nt,nt,nt,nt,nt
Cc1ccc(-c2csc3ncnc(NCCN4CCOCC4)c23)cc1,38*,-2,i,-5,0,i,9,24
O=C(NC1CCCCN(Cc2cccc(C(F)(F)F)c2)C1=O)c1c(F)cccc1F (stereo not given),-6,nt,nt,nt,nt,nt,nt,nt
Nc1ccc(Br)cc1C(=O)O,45*,0,i,-4,5,i,54*,35
SMILES,NR2F2 inh,NR2E3 ag-1,CHT PAM,GalR3 antagonist,NR2E3 ag-2,CHT block,Gal4-VP16 ctr,NR2F2 inh conf
Cc1ccc(-c2nc(-c3ccccn3)no2)cc1,72*,3,i,0,33,i,60*,78*
CCOc1ccc(CN(C)C(=O)CCc2ccc(S(=O)(=O)N3CCCCCC3)cc2)cc1,41*,1,nt,-4,43,nt,1,19
CN(C)c1ccc(CC(=O)N2CCCCC2c2cc(C(=O)Nc3ccccc3Cl)no2)cc1 (stereo not given),48*,nt,nt,-5,3,nt,2,26
CCN1C(=C(C#N)C#N)C=Cc2cc(C)ccc21,-29,6,i,-2,-1,i,nt,nt
Clc1cccc(CNc2nc(-c3ccccn3)nnc2-c2ccccc2)c1,38*,nt,nt,nt,nt,nt,1,-34
COC(=O)C1CCN(C(=O)c2cc(-c3ccc(Cl)s3)nc3ccccc23)CC1,38*,6,nt,0,-4,nt,-6,4
O=C(Nc1nc2cc3c(cc2s1)OCCO3)C1=COCCO1,81*,0,i,2,47,i,56*,77*
NC(=S)N/N=C1\CCSc2ccc(Cl)cc21,37*,2,i,-8,-2,i,-1,33
O=C(Nc1ccc(F)c(Cl)c1)C1Cc2c(-c3ccco3)ccnc2O1 (stereo not given),41*,nt,nt,-4,20,nt,2,17
COc1ccc(-c2cn3cccnc3n2)cc1NS(=O)(=O)c1ccccc1,13,3,i,-3,-9,i,nt,nt
CCSc1nc2ccccc2n1C(=O)/C=C/c1ccc(OC)c(OC)c1,58*,0,i,-2,-15,i,13,67*
COc1ccc(CNC(=O)c2cc(S(=O)(=O)N3CCCCC3)ccc2Cl)cc1OC,51*,nt,nt,-4,12,nt,2,33
O=C(NCCc1ccccc1)c1ccc2c(c1)OCCO2,71*,-1,i,-1,46,i,36*,53*
COCCn1c(C)cc(C(=O)CSc2ccc(NC(C)=O)cc2)c1C,-13,-3,i,-2,-32,i,nt,nt
Cc1ccsc1CNC1CCCCC1,-5,1,i,-9,-17,i,nt,nt
COc1ccc([C@H]2OC(=O)C[C@H]2C(=O)N2CCN(C(=O)C3CCCO3)CC2)cc1OC (stereo not given in full),0,nt,nt,nt,nt,nt,nt,nt

# Assay outcomes as filed in PubChem.
